Laboratory results: ChEMBL document CHEMBL1138232, “Optimization of naphthalimide-imidazoacridone with potent antitumor activity leading to clinical candidate (HKH40A, RTA 502)” (J Med Chem, 2007)
pIC50: −log10 of the molar value.

Assays:
[1] = test system: HCT-116; assay: Growth inhibition of human HCT116 cells after 5 days by MTT assay; assay type: functional; details: HCT-116, 120 h
In short: (§1)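 MTT assay after 5 day continuous exposure. GI50, TGI and LC50 calculated from the MTT data. Means ± SD of at least three independent experiments; coefficients of variation 10-20%. Compounds used as tri(methanesulfonate) salts.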

[2] = test system: HT-29; assay: Growth inhibition of human HT29 cells after 5 days by MTT assay; assay type: functional; details: HT-29, 120 h; for CC50: read-out: LC50 (the source's name); in short: as §1
[3] = Growth inhibition of human Hep3B cells after 5 days by MTT assay; assay type: functional, Hep 3B2; details: 120 h; for CC50: read-out: LC50 (the source's name); in short: as §1
[4] = test system: HCT-116; assay: Antitumor activity against human HCT116 cells expressing wild type p53; assay type: functional; details: read-out: LC50 (the source's name)
In short: (§2)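 Compounds tested as tri(methanesulfonate) salts, soluble in water and dilute buffers. Human tumour cells carrying wild-type or mutated p53 were exposed for 5 days, and viability was read by MTT assay. GI50, TGI and LC50 were calculated from the MTT data. Values are means ± SD of at least three independent experiments, with coefficients of variation of 10–20%.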

[5] = test system: RKO; assay: Antitumor activity against human RKO cells expressing wild type p53; assay type: functional; details: read-out: LC50 (the source's name); in short: as §2
[6] = test system: COLO 205; assay: Antitumor activity against human Colo205 cells expressing mutated p53; assay type: functional, cell-based; in short: as §2
[7] = test system: HT-29; assay: Antitumor activity against HT29 cells expressing mutated p53; assay type: functional, cell-based; details: Homo sapiens; in short: as §2
[8] = test system: ASPC1; assay: Antitumor activity against p53 null human ASPC1 cells; assay type: functional, cell-based
[9] = Antitumor activity against human 10.05 cells expressing mutated p53; assay type: functional, cell-based; in short: as §2
[10] = test system: PC-3; assay: Antitumor activity against PC3 cells expressing mutated p53; assay type: functional, cell-based; details: Homo sapiens; in short: as §2
[11] = test system: HCT-116; assay: Cell cycle arrest in HCT116 cells assessed as accumulation at Sub G1 phase at 50 nM after 72 hrs; assay type: functional, Homo sapiens
In short: (§3)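 HCT116 cells exposed to 50 nM drug for 72 h, then cell-cycle distribution analysed. Sub-G1, G1, S and G2/M fractions reported as percent of cells, with untreated control cells for comparison.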

[12] = test system: HCT-116; assay: Cell cycle arrest in HCT116 cells assessed as accumulation at G1 phase at 50 nM after 72 hrs; assay type: functional, Homo sapiens; in short: as §3
[13] = test system: HCT-116; assay: Cell cycle arrest in HCT116 cells assessed as accumulation at S phase at 50 nM after 72 hrs; assay type: functional, Homo sapiens; in short: as §3
[14] = test system: HCT-116; assay: Cell cycle arrest in HCT116 cells assessed as accumulation at G2/M phase at 50 nM after 72 hrs; assay type: functional, Homo sapiens; in short: as §3
[15] = test system: MIA PaCa-2; assay: Inhibition of tumor growth in PaCa2 cells xenografted nu/nu mouse at 80 mg/kg; assay type: functional, Homo sapiens; details: read-out: TGI
In short: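 PaCa-2 tumour fragments implanted on the flank of nu/nu mice, 10 per group. Intraperitoneal treatment, Q3Dx4, started 12 days post-inoculation at 80 mm3 tumour volume. Tumour growth inhibition measured.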

Structure (SMILES) | GI50 [1] [nM] | LC50 [1] [nM] | GI50 [2] [nM] | CC50 [2] [nM] | GI50 [3] [nM] | CC50 [3] [nM] | other results
O=C1c2cccc3cccc(c23)C(=O)N1CCCN1CCN(CCCNc2ccc3ncn4c5ccccc5c(=O)c2c34)CC1 | 15 | 1000 | 11 | 1000 | 22 | 1000 | –
COc1ccc2c(c1)c(=O)c1c(NCCCN3CCN(CCCN4C(=O)c5cccc6cccc(c56)C4=O)CC3)ccc3ncn2c31 | 3.5 | 70 | 3 | 1000 | 3.5 | 330 | –
Nc1cc2c3c(cccc3c1)C(=O)N(CCCN1CCN(CCCNc3ccc4ncn5c6ccc(F)cc6c(=O)c3c45)CC1)C2=O | 2.2 | 80 | 8 | 750 | – | – | –
O=C1c2cccc3cc([N+](=O)[O-])cc(c23)C(=O)N1CCCN1CCN(CCCNc2ccc3ncn4c5ccccc5c(=O)c2c34)CC1 | 1 | 40 | 2 | 550 | 4 | 380 | CC50 [4]: 40 nM; CC50 [5]: 40 nM; pIC50 [6]: 6.30; pIC50 [7]: 6.26; pIC50 [8]: 6.46; pIC50 [9]: 6.52; pIC50 [10]: < 6.00; Activity [11]: 15.5%; Activity [12]: 37.9%; Activity [13]: 1.3%; Activity [14]: 45%
O=C1c2cccc3cc([N+](=O)[O-])cc(c23)C(=O)N1CCCN1CCN(CCCNc2ccc3ncn4c5ccc(F)cc5c(=O)c2c34)CC1 | 1 | 40 | 2 | 600 | 4 | 400 | –
Cc1ccc2c(c1)c(=O)c1c(NCCCN3CCN(CCCN4C(=O)c5cccc6cc([N+](=O)[O-])cc(c56)C4=O)CC3)ccc3ncn2c31 | 3.5 | 30 | – | – | – | – | –
Cc1cccc2c1c(=O)c1c(NCCCN3CCN(CCCN4C(=O)c5cccc6cc([N+](=O)[O-])cc(c56)C4=O)CC3)ccc3ncn2c31 | 3 | 30 | – | – | – | – | –
O=C1c2cccc3c([N+](=O)[O-])ccc(c23)C(=O)N1CCCN1CCN(CCCNc2ccc3ncn4c5ccccc5c(=O)c2c34)CC1 | 5.5 | > 1000 | 15 | 1000 | 18 | 1000 | –
COc1ccc2c(c1)c(=O)c1c(NCCCN3CCN(CCCN4C(=O)c5cccc6c([N+](=O)[O-])ccc(c56)C4=O)CC3)ccc3ncn2c31 | 3 | 350 | 4 | 1000 | 5 | 800 | –
Nc1ccn([C@@H]2O[C@H](CO)[C@@H](O)C2(F)F)c(=O)n1 [GEMCITABINE] | – | – | – | – | – | – | inhibition in vivo at 80 mg/kg [15]: 85.3%
